The test system of assay [1] is SK-OV-3. Description: Antiproliferative activity against human SKOV3 cells after 72 hrs by CCK8 assay. The settings on record: SK-OV-3, 72 h. The class given is functional, cell-based. The essentials: (§1)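 CCK-8 proliferation assay with CA-4 as positive control. IC50 is the concentration giving 50% inhibition of proliferation. Mean ± SEM from three independent experiments.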
(Tetrazolium dyes change colour on reduction, which living cells bring about.)

A further assay concerns MDA-MB-231. Description: Antiproliferative activity against human MDA-MB-231 cells after 72 hrs by CCK8 assay. The class given is functional, cell-based. The following applies: MDA-MB-231, 72 h. The essentials:
as §1

Another assay concerns HeLa. Kind of assay: Antiproliferative activity against human HeLa cells after 72 hrs by CCK8 assay. In kind it is functional, cell-based. A digest of the protocol:
as §1

The test system of another assay is A549. Kind of assay: Antiproliferative activity against human A549 cells after 72 hrs by CCK8 assay. The class given is functional, cell-based. The following applies: A549, 72 h. A digest of the protocol:
as §1

The next assay deals with CT26. Description: Antiproliferative activity against mouse CT26 cells after 72 hrs by CCK8 assay. The class given is functional, cell-based. The settings on record: CT26, 72 h. A digest of the protocol: as §1
The test system of another assay is MCF7. Kind of assay: Antiproliferative activity against human MCF7 cells after 72 hrs by CCK8 assay. In kind it is functional, cell-based. The following applies: MCF7, 72 h. The essentials:
as §1

Assay [2] relates to SK-OV-3. Kind of assay: Antimigratory activity against human SKOV3 cells assessed as wound closure at 80 nM after 24 hrs by microscopy based scratch wound assay (reference value: 79.5 +/- 2.8%). In kind it is functional.
Assay [3] relates to SK-OV-3. Kind of assay: Antimigratory activity against human SKOV3 cells assessed as wound closure at 160 nM after 24 hrs by microscopy based scratch wound assay (reference value: 79.5 +/- 2.8%). In kind it is functional.
The test system of assay [4] is SK-OV-3. Kind of assay: Antimigratory activity against human SKOV3 cells assessed as number of migrated cells at 50 nM after 24 hrs by crystal violet staining based transwell migration assay (reference value: 49.3 to 50.7). The class given is functional.
The subject of assay [5] is SK-OV-3. Description: Antimigratory activity against human SKOV3 cells assessed as number of migrated cells at 25 nM after 24 hrs by crystal violet staining based transwell migration assay (reference value: 49.3 to 50.7). In kind it is functional.
Assay [6] concerns SK-OV-3. Kind of assay: Antimigratory activity against human SKOV3 cells assessed as number of migrated cells at 100 nM after 24 hrs by crystal violet staining based transwell migration assay (reference value: 49.3 to 50.7). The class given is functional.
The species entered for the next assay is Bos taurus. Description: Inhibition of bovine MAP-rich tubulin polymerization at 10 uM measured every 1 min for 30 mins relative to control. The essentials:
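Purified tubulin polymerization followed at 37 °C by absorbance at 340 nm, read every 1 min for 30 min. Test concentrations 2.5, 10 and 40 µM. CA-4 at 10 µM served as positive control and DMSO (1%, v/v) as vehicle. Polymerization is expressed relative to the vehicle group.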

The values that follow come from ChEMBL document CHEMBL4270544, “Design, synthesis and biological evaluation of a novel tubulin inhibitor 7a3 targeting the colchicine binding site” (Eur J Med Chem, 2018).

Active and inactive are the calls of the source. No cut-off for these calls is given here.

In general, IC50 refers to the midpoint of a concentration-inhibition curve. Read a high IC50 as weaker potency. For `CCOc1ccc(-c2c(-c3cc(OC)c(OC)c(OC)c3)nn(-c3ccc(OC)cc3)c2N)cc1`, the half-maximal inhibitory concentration (IC50) with SK-OV-3 [1] turned out to be 1210 nM; in the assay on MDA-MB-231 it was 2010 nM.

`CCOc1ccc(-c2cnn(C)c2-c2cc(OC)c(OC)c(OC)c2)cc1`: the IC50 with SK-OV-3 [1] is 43 nM; with MDA-MB-231 it was 72 nM; with HeLa it was 93.1 nM; in the assay on A549, 99 nM; in the assay with CT26 it was 165 nM; in the assay with MCF7, 39.9 nM.

On to `COc1ccc(-c2c(-c3cc(OC)c(OC)c(OC)c3)nn(C(C)(C)C)c2N)cc1F`, for which the figures for the IC50 in the assay with SK-OV-3 [1] and in the assay on MDA-MB-231 were 16900 nM and 29500 nM, respectively.

In the case of `COc1cc(-c2nn(C(C)(C)C)c(N)c2-c2ccc(SC)cc2)cc(OC)c1OC`, the results for the half-inhibitory concentration (IC50) with SK-OV-3 [1] and in the assay on MDA-MB-231 were 24200 nM and 20800 nM, respectively.

As to `COc1ccc(-c2c(-c3cc(OC)c(OC)c(OC)c3)nn(-c3ccc(OC)cc3)c2N)cc1`, the figures for the IC50 with SK-OV-3 [1] and in the assay on MDA-MB-231 were 19000 nM and 15900 nM, respectively.

Take `COc1ccc(-c2c(-c3cc(OC)c(OC)c(OC)c3)nn(C)c2N)cc1F`: the values for the IC50 in the assay with SK-OV-3 [1] and in the assay with MDA-MB-231 were 31800 nM and 36400 nM, respectively.

`COc1ccc(-c2cnn(C)c2-c2cc(OC)c(OC)c(OC)c2)cc1F`: the IC50 in the assay with SK-OV-3 [1] was 66 nM; with MDA-MB-231 it was 57 nM; in the assay on HeLa, 112 nM; with A549, 187 nM; in the assay with CT26, 151 nM; with MCF7, 113 nM.

For the compound `COc1ccc(-n2nc(-c3cc(OC)c(OC)c(OC)c3)c(-c3ccc(OC)c(F)c3)c2N)cc1`, the 50% inhibitory concentration (IC50) came to 14700 nM in the assay on SK-OV-3 [1] and 18400 nM in the assay with MDA-MB-231.

For the compound `COc1ccc(-c2c(-c3cc(OC)c(OC)c(OC)c3)nn(C)c2N)cc1`, the IC50 came out at 16300 nM in the assay with SK-OV-3 [1] and 31100 nM in the assay with MDA-MB-231.

As to `COc1ccc(-c2c(-c3cc(OC)c(OC)c(OC)c3)nn(-c3ccc(F)cc3)c2N)cc1F`, the IC50 in the assay on SK-OV-3 [1] is 33200 nM; in the assay on MDA-MB-231, 24600 nM.

Turning to `COc1ccc(-n2nc(-c3cc(OC)c(OC)c(OC)c3)c(-c3ccc(SC)cc3)c2N)cc1`, the IC50 was determined as 14000 nM in the assay with SK-OV-3 [1] and 7050 nM in the assay with MDA-MB-231.

Consider `CCOc1ccc(-c2c(-c3cc(OC)c(OC)c(OC)c3)nn(C)c2N)cc1`, for which the IC50 came out at 338 nM with SK-OV-3 [1] and 490 nM with MDA-MB-231.

For the compound `COc1ccc(-c2cn(C)nc2-c2cc(OC)c(OC)c(OC)c2)cc1`, the IC50 in the assay on SK-OV-3 [1] stood at 89 nM; in the assay with MDA-MB-231, 166 nM.

Regarding `CCOc1ccc(-c2c(-c3cc(OC)c(OC)c(OC)c3)nn(-c3ccc(F)cc3)c2N)cc1`, the values for the IC50 with SK-OV-3 [1] and in the assay with MDA-MB-231 were 2830 nM and 1660 nM, respectively.

As to `COc1cc(-c2nn(C)c(N)c2-c2ccc(SC)cc2)cc(OC)c1OC`, the values for the IC50 in the assay with SK-OV-3 [1] and with MDA-MB-231 were 438 nM and 748 nM, respectively.

Turning to `COc1cc(-c2nn(C)cc2-c2ccc(SC)cc2)cc(OC)c1OC`, the values for the IC50 with SK-OV-3 [1] and with MDA-MB-231 were 155 nM and 307 nM, respectively.

Regarding `COc1ccc(/C=C\c2cc(OC)c(OC)c(OC)c2)cc1O` [COMBRETASTATIN A4], the IC50 with SK-OV-3 [1] is 5.9 nM; in the assay with MDA-MB-231, 4.5 nM; in the assay on HeLa it was 14.2 nM; with A549 it was 94.3 nM; in the assay with CT26 it was 45.1 nM; with MCF7 it was 39.1 nM. For the same compound, the Activity turned out to be 41.9% with SK-OV-3 [2]; 29.2% with SK-OV-3 [3]; 20.7 in the assay on SK-OV-3 [4]; 26.3 in the assay on SK-OV-3 [5]; 18.3 with SK-OV-3 [6]. The inhibition result in the assay filed under Bos taurus is “Active”.

Regarding `COc1ccc(-c2c(-c3cc(OC)c(OC)c(OC)c3)nn(-c3ccc(F)cc3)c2N)cc1`, the IC50 with SK-OV-3 [1] turned out to be 28900 nM; with MDA-MB-231, 33700 nM.

For `COc1cc(-c2nn(-c3ccc(F)cc3)c(N)c2-c2ccc(SC)cc2)cc(OC)c1OC`, the IC50 with SK-OV-3 [1] came to 7370 nM; with MDA-MB-231, 22900 nM.

Turning to `COc1cc(-c2c(-c3ccc(SC)cc3)cnn2C)cc(OC)c1OC`, the IC50 in the assay with SK-OV-3 [1] was found to be 52 nM; in the assay with MDA-MB-231, 41 nM.

Regarding `CCOc1ccc(-c2c(-c3cc(OC)c(OC)c(OC)c3)nn(C(C)(C)C)c2N)cc1`, the IC50 was 1120 nM in the assay with SK-OV-3 [1] and 2570 nM in the assay with MDA-MB-231.

On to `COc1ccc(-c2cn(C)nc2-c2cc(OC)c(OC)c(OC)c2)cc1F`, for which the IC50 in the assay with SK-OV-3 [1] was determined as 55 nM; in the assay on MDA-MB-231, 41 nM; in the assay on HeLa, 28.8 nM; with A549, 141 nM; in the assay on CT26, 58.7 nM; in the assay on MCF7 it was 37.2 nM.

Regarding `COc1ccc(-c2c(-c3cc(OC)c(OC)c(OC)c3)nn(C(C)(C)C)c2N)cc1`, the IC50 in the assay on SK-OV-3 [1] is 40300 nM; in the assay with MDA-MB-231, 31300 nM.

In the case of `COc1ccc(-c2cnn(C)c2-c2cc(OC)c(OC)c(OC)c2)cc1`, the IC50 in the assay with SK-OV-3 [1] stood at 69 nM; in the assay on MDA-MB-231 it was 74 nM.
